Experimental findings from ChEMBL document CHEMBL4765436, “Discovery, structure-activity relationship study and biological evaluation of 2-thioureidothiophene-3-carboxylates as a novel class of C-X-C chemokine receptor 2 (CXCR2) antagonists” (Eur J Med Chem, 2020) are described below.

Structures are written as SMILES. pIC50, pKi: −log10 of the molar value. Calls of active or inactive are those of the source. The calls are words filed in the database; no cut-off is given here. Bounds are passed on as bounds.

Experiment [1] addresses T1, C-X-C chemokine receptor type 2 (Homo sapiens) (UniProt P25025).
T1 sequence (whole entry): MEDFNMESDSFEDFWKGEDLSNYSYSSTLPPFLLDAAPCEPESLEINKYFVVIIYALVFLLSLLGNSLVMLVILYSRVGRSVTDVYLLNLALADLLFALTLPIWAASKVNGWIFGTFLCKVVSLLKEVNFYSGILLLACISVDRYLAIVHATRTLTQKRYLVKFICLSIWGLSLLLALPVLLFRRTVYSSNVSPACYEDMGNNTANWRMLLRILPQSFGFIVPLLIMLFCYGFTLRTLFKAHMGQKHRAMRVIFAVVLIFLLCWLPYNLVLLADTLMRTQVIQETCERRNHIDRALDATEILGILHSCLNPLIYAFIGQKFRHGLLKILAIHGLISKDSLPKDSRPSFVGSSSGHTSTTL
Description: Antagonist activity at CXCR2 (unknown origin) expressed in HEK293T cells cotransfected with GFP and p22F assessed as inhibition of CXCL8-reduced cAMP production at 5 uM incubated for 10 mins followed by CXCL8 stimulation and measured after 10 mins by luminescence based assay. Type of experiment: functional, cell-based. The conditions noted are these: filed as antagonist, time 20.0 min. The essentials: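 293T-CXCR2-GFP-p22F cells express a cAMP-sensitive firefly luciferase. They were seeded at 30000 cells/well overnight in CO2-independent medium with 10% FBS, then incubated with 1% cAMP reagent for 2 h at 37 °C. Cells were pretreated with compound for 10 min, given CXCL8 (50 nM) for 10 min, then stimulated with forskolin (50 μM) until maximal signal (~80 min). Luminescence read-out.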
On the technique in general: cAMP levels reflect the balance of adenylyl cyclase and phosphodiesterase activity.

The target in experiment [2] is T1, C-X-C chemokine receptor type 2 (Homo sapiens). Description: Antagonist activity at CXCR2 (unknown origin) expressed in HEK293T cells cotransfected with GFP and p22F assessed as inhibition of […] at 15 uM incubated at 37 degC for 30 min and at room temperature for 30 min by fluorescence based assay. Type of experiment: functional, cell-based. The conditions noted are these: filed as antagonist, time 60.0 min. A digest of the protocol:
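293T-CXCR2-GFP cells were seeded at 30000 cells/well and loaded next day with Fluo-4 NW dye plus probenecid ([…] final). Loading was 30 min at 37 °C, then 30 min at room temperature, protected from light. Compound and CXCL8 (300 nM, by injector) were added. Fluorescence was read immediately (ex 490/em 535 nm) and normalized to the pre-stimulation baseline.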
Background: Calcium assays in cells follow changes in intracellular calcium, usually with a dye or a luminescent sensor.

Experiment [3] shares this target. Description: Antagonist activity at CXCR2 (unknown origin) expressed in HEK293T cells cotransfected with GFP assessed as inhibition of CXCL8-induced ERK1/2 phosphorylation pretreated at 10 uM followed by treated with CXCL8 by immunoblot assay. The experiment is classed as cell-based. The following applies: filed as antagonist. The essentials: (§1)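 293T-CXCR2-GFP cells (5 x 10^5/well) were attached overnight, treated with compounds and lysed in RIPA buffer with protease/phosphatase inhibitors. Lysates were normalized by BCA and resolved on 10% SDS-PAGE. Blots were probed overnight at 4 °C with antibodies (1:500-1:1000) to p-ERK1/2, p-JNK, p-cJUN or p-p38, then with a fluorescent secondary antibody, and imaged by infrared imaging.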
(A western blot detects proteins with antibodies after separation by electrophoresis.)

Experiment [4] shares this target. In words: Antagonist activity at CXCR2 (unknown origin) expressed in HEK293T cells cotransfected with GFP assessed as inhibition of CXCL8-induced p38 phosphorylation at 10 uM post CXCL8 treatment by immunoblot assay. Type of experiment: cell-based. The essentials:
as §1

For experiment [5] the target is unchanged. Description: Antagonist activity at CXCR2 (unknown origin) expressed in HEK293T cells cotransfected with GFP assessed as inhibition of CXCL8-induced JNK phosphorylation at 10 uM post CXCL8 treatment by immunoblot assay. The experiment is classed as cell-based. The essentials:
as §1

Experiment [6] shares this target. In words: Antagonist activity at CXCR2 (unknown origin) expressed in HEK293T cells cotransfected with GFP assessed as inhibition of CXCL8-induced cJUN phosphorylation at 10 uM post CXCL8 treatment by immunoblot assay. Type of experiment: cell-based. A digest of the protocol:
as §1

The target is the same in experiment [7]. In words: Antagonist activity at CXCR2 (unknown origin) expressed in HEK293T cells cotransfected with GFP assessed as inhibition of CXCL8-induced AKT phosphorylation at 10 uM post CXCL8 treatment by immunoblot assay. Type of experiment: cell-based.
The test system of a further experiment is U2OS. Description: Antimigratory activity against human U2OS cells overexpressing CXCR2/bla assessed as reduction in CXCL8-mediated wound closure at 10 uM incubated for 20 mins followed by CXCL8 stimulation and measured after 24 hrs by Giemsa staining based scratch wound healing assay. The experiment is classed as functional, cell-based. The conditions noted are these: time 24.3 hrs. The essentials:
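CXCR2-bla U2OS cells were seeded at 35000/well in DMEM with 1% FBS overnight and scratched with a pipette tip. Compounds (10 μM) were added for 20 min, then CXCL8 (60 nM) for 24 h; unstimulated wells served as control. Cells were methanol-fixed, Giemsa-stained and imaged by transmitted light. Two independent experiments were run in duplicate.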

Experiment [8] concerns the target T2, C-X-C chemokine receptor type 2 (Homo sapiens, UniProt P25025).
T2 sequence (P25025 whole entry): T1 sequence (whole entry)
Description: Antagonist activity at CXCR2 (unknown origin) expressed in U2OS cells cotransfected with beta-arrestin/TEV protease fusion protein and beta-lactamase assessed as inhibition of CXCL8-induced beta arrestin2 recruitment preincubated for 30 mins followed by CXCL8 stimulation and measured after 5 hrs by FRET based fluorescence/Tango assay. Type of experiment: cell-based.

Experiment [9] addresses T3, Translocator protein (Homo sapiens, UniProt P30536). In words: Inhibition of PBR (unknown origin) at 10 uM by radioligand binding assay relative to control. The essentials:
(§2)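 Primary radioligand binding screen across 50 GPCRs at a single concentration of 10 μM. Compounds with ≥50% inhibition went on to secondary binding.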

Experiment [10] addresses T4, 5-hydroxytryptamine receptor 2B (Homo sapiens, UniProt P41595). Description: Inhibition of 5-HT2B (unknown origin) at 10 uM by radioligand binding assay relative to control. The essentials: as §2
For experiment [11], the target named is T5, Alpha-2A adrenergic receptor (Homo sapiens) (UniProt P08913).
T5 sequence (whole entry): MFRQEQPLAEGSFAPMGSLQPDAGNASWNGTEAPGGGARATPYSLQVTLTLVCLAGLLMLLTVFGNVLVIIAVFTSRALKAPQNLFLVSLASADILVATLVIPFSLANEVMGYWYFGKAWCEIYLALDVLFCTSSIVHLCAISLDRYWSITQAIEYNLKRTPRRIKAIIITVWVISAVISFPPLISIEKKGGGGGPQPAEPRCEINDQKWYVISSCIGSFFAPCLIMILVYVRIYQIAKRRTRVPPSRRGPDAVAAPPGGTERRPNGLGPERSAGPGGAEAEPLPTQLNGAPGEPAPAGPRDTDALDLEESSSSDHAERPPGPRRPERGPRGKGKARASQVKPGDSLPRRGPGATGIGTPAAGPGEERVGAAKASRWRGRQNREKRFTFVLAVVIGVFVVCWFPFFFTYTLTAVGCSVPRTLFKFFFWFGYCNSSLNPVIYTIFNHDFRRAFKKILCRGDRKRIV
Description: Inhibition of alpha 2a-adrenergic receptor (unknown origin) at 10 uM by radioligand binding assay relative to control. A digest of the protocol: as §2

For experiment [12], the target named is T3, Translocator protein. Description: Inhibition of PBR (unknown origin) by radioligand binding assay. The essentials: (§3)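 Secondary radioligand binding assay determining equilibrium binding affinity (Ki).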
Experiment [13] has as its target T4, 5-hydroxytryptamine receptor 2B. In words: Inhibition of 5-HT2B (unknown origin) by radioligand binding assay. A digest of the protocol:
as §3

In experiment [14] the target is T6, Alpha-2A adrenergic receptor (Homo sapiens, UniProt P08913).
T6 sequence (P08913 whole entry): T5 sequence (whole entry)
Description: Inhibition of alpha 2a-adrenergic receptor (unknown origin) by radioligand binding assay. A digest of the protocol: as §3

For experiment [15], the system named is SK-OV-3. Description: Inhibition of colony formation in human SK-OV-3 cells at 8.9 to 20 uM incubated for 7 to 10 days in presence of doxorubicin by crystal violet staining based assay. The experiment is classed as functional, cell-based. The conditions noted are these: dose 8.9-20 µM, time 7-10 day. A digest of the protocol: (§4)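 Colony formation: cells were seeded at 300/well, attached overnight, then treated with compounds for 7-10 days until colonies formed in DMSO wells. Colonies were stained with 0.05% crystal violet for 30 min and washed with water.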

Experiment [16] has as its target C-X-C chemokine receptor type 4 (Homo sapiens, UniProt P61073). Description: Antagonist activity at CXCR4 (unknown origin) expressed in U2OS cells cotransfected with beta-arrestin/TEV protease fusion protein and beta-lactamase assessed as inhibition of SDF1-alpha-induced beta arrestin2 recruitment preincubated for 30 mins followed by SDF1-alpha stimulation and measured after 5 hrs by FRET based fluorescence/Tango assay.

The subject of experiment [17] is SK-OV-3. In words: Inhibition of colony formation in human SK-OV-3 cells at 38 nM incubated for 7 to 10 days by crystal violet staining based assay. Type of experiment: functional, cell-based. The conditions noted are these: time 7-10 day. A digest of the protocol: as §4

T4 sequence (P41595 whole entry): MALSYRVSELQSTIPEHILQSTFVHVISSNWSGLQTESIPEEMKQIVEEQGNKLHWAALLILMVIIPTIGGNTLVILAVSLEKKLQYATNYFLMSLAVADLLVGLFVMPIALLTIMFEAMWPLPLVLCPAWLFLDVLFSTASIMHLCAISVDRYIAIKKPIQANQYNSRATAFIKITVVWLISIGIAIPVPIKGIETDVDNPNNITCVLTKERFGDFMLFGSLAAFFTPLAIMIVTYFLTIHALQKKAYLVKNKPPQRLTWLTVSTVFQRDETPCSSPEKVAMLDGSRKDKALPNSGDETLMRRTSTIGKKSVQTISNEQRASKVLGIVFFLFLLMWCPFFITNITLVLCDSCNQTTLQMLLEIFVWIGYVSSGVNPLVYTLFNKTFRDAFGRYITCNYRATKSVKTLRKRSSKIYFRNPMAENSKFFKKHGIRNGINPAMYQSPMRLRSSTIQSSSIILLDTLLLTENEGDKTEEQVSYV
T3 sequence (P30536 whole entry): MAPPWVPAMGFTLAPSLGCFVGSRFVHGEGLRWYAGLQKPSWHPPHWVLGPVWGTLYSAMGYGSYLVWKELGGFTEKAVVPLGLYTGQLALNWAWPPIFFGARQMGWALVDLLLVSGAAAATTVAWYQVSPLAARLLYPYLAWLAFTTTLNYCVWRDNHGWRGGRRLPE
Sequence of C-X-C chemokine receptor type 4 (P61073 whole entry, the tested form may be a part): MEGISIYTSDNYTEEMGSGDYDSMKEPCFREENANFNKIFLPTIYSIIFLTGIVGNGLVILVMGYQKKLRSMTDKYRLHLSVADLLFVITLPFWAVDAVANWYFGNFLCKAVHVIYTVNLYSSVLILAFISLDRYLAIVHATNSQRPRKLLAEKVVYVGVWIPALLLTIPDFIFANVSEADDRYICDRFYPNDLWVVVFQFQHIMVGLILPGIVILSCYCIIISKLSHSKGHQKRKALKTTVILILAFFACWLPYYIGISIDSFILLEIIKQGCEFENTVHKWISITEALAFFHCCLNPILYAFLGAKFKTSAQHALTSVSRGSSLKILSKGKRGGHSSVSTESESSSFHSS

One may read the inhibition as the change of the read-out against control, counted positive when it falls. `N#Cc1ccc(NC(=O)Nc2ccccc2Br)c2nn[nH]c12`: the outcome in experiment [1], in experiment [2] and in [3] was Active. In addition, the result in [4], in [5], in experiment [6] and in experiment [7] was inactive. Moreover, the inhibition entry in the experiment on U2OS is “Active”.
The pIC50 is the IC50 on a negative log10 scale, so that one unit is a factor of ten. The term pKi denotes −log10 of the Ki, conventionally taken in molar units. A lower pKi goes with a large Ki. In the case of `CC1COCc2sc(NC(=S)Nc3ccccc3)c(C(=O)OC(C)(C)C)c21` (stereo not drawn), the pIC50 in [8] is 5.77; in experiment [16] it was under 4.82. Also, the inhibition was determined as 63.1% at Translocator protein [9], 58% in [10] and 55.2% in [11]. Besides, the pKi was 5.40 at Translocator protein [12], under 5.00 in experiment [13] and under 5.00 in [14]. For the same compound, in the experiment on SK-OV-3 [15], the inhibition entry is “Active”.
For the compound `COc1cccc2c1C(=O)c1c(O)c3c(c(O)c1C2=O)C[C@@](O)(C(=O)CO)C[C@@H]3O[C@H]1C[C@H](N)[C@H](O)[C@H](C)O1`, in the experiment on SK-OV-3 [17], the inhibition result was “inactive”.
